According to ChEMBL document CHEMBL4689842, “EUbOPEN Chemogenomics Library wave 1” (2021):

Tested on: Fibroblast
Assay: Multiplex assay against human fibroblast
Assay type: toxicity, cell-based
In short: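 On a CQ1 microscope at 37°C and 5% CO2, live cells were imaged after compound addition. They had been stained at seeding with Hoechst33342, BioTracker Green Microtubule Cytoskeleton Dye, MitoTracker Red and Annexin V Alexa Fluor 680. CellPathfinder machine-learning gating assigned cells to Hoechst high-intensity objects or normal cells, normal cells to healthy, pyknosed or fragmented nuclei, and pyknosed cells to mitotic or apoptotic. Tubulin, mitochondrial-mass and membrane-permeability phenotypes are per cents of healthy-nucleus cells.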

[1] = 12 h, 1 µM, compound concentration 1 uM, replicate 1
[2] = 12 h, 1 µM, compound concentration 1 uM, replicate 2
[3] = 12 h, 10 µM, compound concentration 10 uM, replicate 1
[4] = 12 h, 10 µM, compound concentration 10 uM, replicate 2
[5] = 24 h, 1 µM, compound concentration 1 uM, replicate 1
[6] = 24 h, 1 µM, compound concentration 1 uM, replicate 2
[7] = 24 h, 10 µM, compound concentration 10 uM, replicate 1
[8] = 24 h, 10 µM, compound concentration 10 uM, replicate 2
[9] = 48 h, 1 µM, compound concentration 1 uM, replicate 1
[10] = 48 h, 1 µM, compound concentration 1 uM, replicate 2
[11] = 48 h, 10 µM, compound concentration 10 uM, replicate 1
[12] = 48 h, 10 µM, compound concentration 10 uM, replicate 2

## Cc1ccccc1C(c1ccccc1C)N1C2CCC1CC(O)(c1ccccc1)C2 (centres undefined)
[1]
  Population Apoptotic (%): 68%
  Population Fragmented Nuclei (%): 14%
  Population Healthy Nuclei (%): 40%
  Population Mitotic Cells (%): 31%
  Population Normal (%): 84%
  Population Pyknosed Nuclei (%): 44%
  Total Cell Count: 127
[2]
  Population Apoptotic (%): 50%
  Population Fragmented Nuclei (%): 9%
  Population Healthy Nuclei (%): 81%
  Population Hoechst High Intensity Objects (%): 9%
  Population Mitotic Cells (%): 50%
  Population Normal (%): 90%
  Population Pyknosed Nuclei (%): 9%
  Total Cell Count: 80
[3]
  Population Apoptotic (%): 63%
  Population Fragmented Nuclei (%): 23%
  Population Healthy Nuclei (%): 44%
  Population Mitotic Cells (%): 36%
  Population Normal (%): 85%
  Population Pyknosed Nuclei (%): 32%
  Total Cell Count: 161
[4]
  Population Apoptotic (%): 40%
  Population Healthy Nuclei (%): 81%
  Population Mitotic Cells (%): 60%
  Population Normal (%): 86%
  Total Cell Count: 71
[5]
  Population Apoptotic (%): 62%
  Population Healthy Nuclei (%): 55%
  Population Hoechst High Intensity Objects (%): 20%
  Population Mitotic Cells (%): 37%
  Population Normal (%): 79%
  Population Pyknosed Nuclei (%): 28%
  Total Cell Count: 107
[6]
  Population Fragmented Nuclei (%): 9%
  Population Healthy Nuclei (%): 77%
  Population Hoechst High Intensity Objects (%): 4%
  Population Mitotic Cells (%): 80%
  Population Normal (%): 95%
  Total Cell Count: 89
[7]
  Population Apoptotic (%): 47%
  Population Fragmented Nuclei (%): 23%
  Population Healthy Nuclei (%): 47%
  Population Hoechst High Intensity Objects (%): 8%
  Population Mitotic Cells (%): 52%
  Population Normal (%): 91%
  Population Pyknosed Nuclei (%): 28%
  Total Cell Count: 159
[8]
  Population Apoptotic (%): 50%
  Population Fragmented Nuclei (%): 20%
  Population Healthy Nuclei (%): 65%
  Population Mitotic Cells (%): 50%
  Population Normal (%): 93%
  Total Cell Count: 85
[9]
  Population Apoptotic (%): 61%
  Population Fragmented Nuclei (%): 30%
  Population Healthy Nuclei (%): 51%
  Population Hoechst High Intensity Objects (%): 16%
  Population Mitotic Cells (%): 38%
  Population Normal (%): 83%
  Total Cell Count: 121
[10]
  Population Apoptotic (%): 0%
  Population Fragmented Nuclei (%): 60%
  Population Healthy Nuclei (%): 40%
  Population Hoechst High Intensity Objects (%): 0%
  Population Mitotic Cells (%): 0%
  Population Normal (%): 100%
  Population Pyknosed Nuclei (%): 0%
  Total Cell Count: 5
[11]
  Population Apoptotic (%): 40%
  Population Fragmented Nuclei (%): 30%
  Population Healthy Nuclei (%): 59%
  Population Mitotic Cells (%): 60%
  Population Normal (%): 92%
  Population Pyknosed Nuclei (%): 9%
  Total Cell Count: 170
[12]
  Population Apoptotic (%): 100%
  Population Fragmented Nuclei (%): 35%
  Population Healthy Nuclei (%): 62%
  Population Hoechst High Intensity Objects (%): 4%
  Population Mitotic Cells (%): 0%
  Population Normal (%): 95%
  Population Pyknosed Nuclei (%): 1%
  Total Cell Count: 118
